# Data: ChEMBL document CHEMBL2424622, “Development of amino-pyrimidine inhibitors of c-Jun N-terminal kinase (JNK): kinase profiling guided optimization of a 1,2,3-benzotriazole lead” (Bioorg Med Chem Lett, 2013)
# Columns and labels:
# [1] = molecular target: MAP kinase-interacting serine/threonine-protein kinase 1 (Homo sapiens, UniProt Q9BUB5); assay: Competitive binding affinity to MKNK1 (unknown origin) at 10 uM in presence of ATP relative to control
# [2] = molecular target: Maternal embryonic leucine zipper kinase (Homo sapiens) (UniProt Q14680); assay: Competitive binding affinity to MELK (unknown origin) at 10 uM in presence of ATP relative to control
# Chain of Maternal embryonic leucine zipper kinase (Homo sapiens) (Q14680 whole entry, looked up, the tested form may be a part): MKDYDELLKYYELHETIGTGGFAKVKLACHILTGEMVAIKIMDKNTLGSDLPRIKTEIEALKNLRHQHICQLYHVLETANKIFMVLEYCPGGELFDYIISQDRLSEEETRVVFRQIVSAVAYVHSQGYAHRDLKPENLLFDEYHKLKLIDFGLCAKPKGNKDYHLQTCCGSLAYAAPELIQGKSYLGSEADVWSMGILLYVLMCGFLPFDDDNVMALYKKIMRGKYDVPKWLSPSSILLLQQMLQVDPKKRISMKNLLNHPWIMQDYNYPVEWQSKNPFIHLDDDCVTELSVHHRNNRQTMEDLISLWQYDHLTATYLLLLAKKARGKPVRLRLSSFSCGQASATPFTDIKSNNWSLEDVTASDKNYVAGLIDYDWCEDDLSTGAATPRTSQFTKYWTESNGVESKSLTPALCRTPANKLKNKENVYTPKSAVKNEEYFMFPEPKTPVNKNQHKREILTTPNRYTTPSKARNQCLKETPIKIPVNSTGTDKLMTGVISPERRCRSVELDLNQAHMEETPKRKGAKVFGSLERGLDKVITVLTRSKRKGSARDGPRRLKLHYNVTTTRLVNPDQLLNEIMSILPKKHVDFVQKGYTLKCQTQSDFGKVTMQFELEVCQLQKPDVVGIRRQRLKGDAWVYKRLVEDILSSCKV
# [3] = molecular target: LIM domain kinase 2 (Homo sapiens, UniProt P53671); assay: Competitive binding affinity to LIMK2 (unknown origin) at 10 uM in presence of ATP relative to control
# Chain of LIM domain kinase 2 (P53671 whole entry, looked up, the tested form may be a part): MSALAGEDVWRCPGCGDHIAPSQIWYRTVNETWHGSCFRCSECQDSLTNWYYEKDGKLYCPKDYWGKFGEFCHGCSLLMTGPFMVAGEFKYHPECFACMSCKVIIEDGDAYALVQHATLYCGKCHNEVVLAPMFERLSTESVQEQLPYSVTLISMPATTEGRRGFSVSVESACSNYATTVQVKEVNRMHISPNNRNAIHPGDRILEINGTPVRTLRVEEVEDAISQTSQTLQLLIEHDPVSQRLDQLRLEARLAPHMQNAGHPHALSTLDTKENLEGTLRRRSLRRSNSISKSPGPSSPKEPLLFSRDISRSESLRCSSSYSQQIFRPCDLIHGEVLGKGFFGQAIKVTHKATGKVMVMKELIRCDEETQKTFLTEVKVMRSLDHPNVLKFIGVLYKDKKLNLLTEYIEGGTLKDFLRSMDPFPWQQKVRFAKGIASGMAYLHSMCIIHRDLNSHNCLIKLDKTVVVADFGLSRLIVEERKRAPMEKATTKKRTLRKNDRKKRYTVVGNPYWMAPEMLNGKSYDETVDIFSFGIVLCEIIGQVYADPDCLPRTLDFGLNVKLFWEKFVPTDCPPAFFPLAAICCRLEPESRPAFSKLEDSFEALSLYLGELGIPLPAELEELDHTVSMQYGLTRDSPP
# In short: (§1)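 In vitro ATP-site competition binding assay, part of profiling against a diverse panel of 128 kinases. Each compound was tested at a single concentration of 10 µM. Kinome selectivity was summarized as S15 selectivity scores.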
# [4] = molecular target: T1, Ephrin type-B receptor 2 (Homo sapiens) (UniProt P29323); assay: Competitive binding affinity to EPHB2 (unknown origin) at 10 uM in presence of ATP relative to control; in short: as §1
# T1 sequence (whole entry): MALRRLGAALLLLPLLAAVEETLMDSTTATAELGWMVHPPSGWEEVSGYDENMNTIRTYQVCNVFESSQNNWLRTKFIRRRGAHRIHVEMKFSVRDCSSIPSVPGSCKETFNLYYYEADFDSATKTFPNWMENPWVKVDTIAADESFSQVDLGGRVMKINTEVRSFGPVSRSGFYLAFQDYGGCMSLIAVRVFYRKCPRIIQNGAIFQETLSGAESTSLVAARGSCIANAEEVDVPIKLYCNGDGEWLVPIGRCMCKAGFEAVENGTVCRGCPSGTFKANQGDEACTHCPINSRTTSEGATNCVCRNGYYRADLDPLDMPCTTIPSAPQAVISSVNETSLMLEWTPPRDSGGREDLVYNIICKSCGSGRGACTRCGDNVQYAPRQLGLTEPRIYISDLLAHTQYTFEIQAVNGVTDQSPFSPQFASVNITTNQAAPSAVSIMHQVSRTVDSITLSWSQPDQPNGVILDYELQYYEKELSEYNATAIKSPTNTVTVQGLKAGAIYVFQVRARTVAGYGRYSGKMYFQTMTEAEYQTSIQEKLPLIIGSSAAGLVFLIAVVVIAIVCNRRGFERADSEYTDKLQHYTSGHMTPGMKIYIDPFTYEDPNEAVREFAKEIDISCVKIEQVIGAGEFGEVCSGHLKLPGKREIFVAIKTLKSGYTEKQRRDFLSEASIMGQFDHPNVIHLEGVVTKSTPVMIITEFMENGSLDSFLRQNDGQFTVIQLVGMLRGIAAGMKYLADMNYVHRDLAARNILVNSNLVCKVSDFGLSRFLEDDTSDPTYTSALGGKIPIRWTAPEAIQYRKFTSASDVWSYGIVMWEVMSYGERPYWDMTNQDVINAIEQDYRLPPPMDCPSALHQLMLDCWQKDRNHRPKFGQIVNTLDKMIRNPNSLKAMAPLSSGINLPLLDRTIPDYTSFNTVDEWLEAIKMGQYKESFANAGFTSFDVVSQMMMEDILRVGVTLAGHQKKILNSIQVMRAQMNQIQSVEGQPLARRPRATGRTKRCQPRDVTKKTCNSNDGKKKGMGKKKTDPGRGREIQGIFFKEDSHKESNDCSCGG
# [5] = molecular target: Ribosomal protein S6 kinase alpha-4 (Homo sapiens) (UniProt O75676); assay: Competitive binding affinity to RPS6KA4 kinase domain 1 (unknown origin) at 10 uM in presence of ATP relative to control
# Chain of Ribosomal protein S6 kinase alpha-4 (Homo sapiens) (O75676 whole entry, looked up, the tested form may be a part): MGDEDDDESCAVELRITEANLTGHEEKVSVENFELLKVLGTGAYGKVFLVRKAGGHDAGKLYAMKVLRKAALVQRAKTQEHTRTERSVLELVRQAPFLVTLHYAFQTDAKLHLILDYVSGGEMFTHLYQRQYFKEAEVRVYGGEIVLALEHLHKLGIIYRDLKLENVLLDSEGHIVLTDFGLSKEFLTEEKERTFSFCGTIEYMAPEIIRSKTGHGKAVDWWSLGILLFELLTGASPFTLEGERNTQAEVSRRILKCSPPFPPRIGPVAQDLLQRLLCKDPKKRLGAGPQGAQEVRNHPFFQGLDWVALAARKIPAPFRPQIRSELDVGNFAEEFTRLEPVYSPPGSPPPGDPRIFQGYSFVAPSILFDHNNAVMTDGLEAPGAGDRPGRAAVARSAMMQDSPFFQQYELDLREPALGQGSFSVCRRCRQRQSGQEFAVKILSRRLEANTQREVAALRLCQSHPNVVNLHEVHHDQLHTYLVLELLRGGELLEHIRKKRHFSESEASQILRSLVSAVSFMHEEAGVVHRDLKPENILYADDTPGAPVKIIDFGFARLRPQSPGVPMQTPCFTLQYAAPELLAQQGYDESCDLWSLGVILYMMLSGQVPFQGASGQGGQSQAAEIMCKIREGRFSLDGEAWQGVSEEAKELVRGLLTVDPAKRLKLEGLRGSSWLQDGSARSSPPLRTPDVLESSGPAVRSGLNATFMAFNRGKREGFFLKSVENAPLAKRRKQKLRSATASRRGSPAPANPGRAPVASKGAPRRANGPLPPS
# [6] = molecular target: Serine/threonine-protein kinase N1 (Homo sapiens) (UniProt Q16512); assay: Competitive binding affinity to PKN1 (unknown origin) at 10 uM in presence of ATP relative to control
# Chain of Serine/threonine-protein kinase N1 (Homo sapiens) (Q16512 2-942 limits assumed): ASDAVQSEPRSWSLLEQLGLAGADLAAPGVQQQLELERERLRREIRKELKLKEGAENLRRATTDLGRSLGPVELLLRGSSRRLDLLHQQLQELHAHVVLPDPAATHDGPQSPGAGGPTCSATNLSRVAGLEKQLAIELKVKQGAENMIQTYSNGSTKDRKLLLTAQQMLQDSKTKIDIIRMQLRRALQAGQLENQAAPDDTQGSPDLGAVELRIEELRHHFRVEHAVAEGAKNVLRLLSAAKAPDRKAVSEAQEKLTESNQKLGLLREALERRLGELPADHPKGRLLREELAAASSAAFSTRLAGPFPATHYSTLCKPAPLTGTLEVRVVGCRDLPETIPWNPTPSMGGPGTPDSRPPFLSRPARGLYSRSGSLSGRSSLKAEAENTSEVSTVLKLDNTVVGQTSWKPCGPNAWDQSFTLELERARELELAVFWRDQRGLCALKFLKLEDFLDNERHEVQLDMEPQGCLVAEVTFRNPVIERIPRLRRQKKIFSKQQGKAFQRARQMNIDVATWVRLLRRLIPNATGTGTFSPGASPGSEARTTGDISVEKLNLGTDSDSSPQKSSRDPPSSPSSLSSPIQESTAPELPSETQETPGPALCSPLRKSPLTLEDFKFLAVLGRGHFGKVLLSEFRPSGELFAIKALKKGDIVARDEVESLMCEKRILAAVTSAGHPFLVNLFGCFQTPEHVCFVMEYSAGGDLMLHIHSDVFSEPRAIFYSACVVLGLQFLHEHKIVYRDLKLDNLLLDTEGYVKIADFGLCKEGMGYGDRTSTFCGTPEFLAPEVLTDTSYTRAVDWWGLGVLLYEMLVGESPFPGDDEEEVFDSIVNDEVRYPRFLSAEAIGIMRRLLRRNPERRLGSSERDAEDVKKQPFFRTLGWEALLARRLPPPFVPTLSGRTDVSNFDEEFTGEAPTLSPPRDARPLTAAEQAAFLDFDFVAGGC
# [7] = molecular target: Activated CDC42 kinase 1 (Homo sapiens) (UniProt Q07912); assay: Competitive binding affinity to ACK1 (unknown origin) at 10 uM in presence of ATP relative to control
# [8] = molecular target: Serine/threonine-protein kinase ULK3 (Mus musculus) (UniProt Q3U3Q1); assay: Competitive binding affinity to mouse ULK3 at 10 uM in presence of ATP relative to control
# Chain of Serine/threonine-protein kinase ULK3 (Mus musculus) (Q3U3Q1 whole entry): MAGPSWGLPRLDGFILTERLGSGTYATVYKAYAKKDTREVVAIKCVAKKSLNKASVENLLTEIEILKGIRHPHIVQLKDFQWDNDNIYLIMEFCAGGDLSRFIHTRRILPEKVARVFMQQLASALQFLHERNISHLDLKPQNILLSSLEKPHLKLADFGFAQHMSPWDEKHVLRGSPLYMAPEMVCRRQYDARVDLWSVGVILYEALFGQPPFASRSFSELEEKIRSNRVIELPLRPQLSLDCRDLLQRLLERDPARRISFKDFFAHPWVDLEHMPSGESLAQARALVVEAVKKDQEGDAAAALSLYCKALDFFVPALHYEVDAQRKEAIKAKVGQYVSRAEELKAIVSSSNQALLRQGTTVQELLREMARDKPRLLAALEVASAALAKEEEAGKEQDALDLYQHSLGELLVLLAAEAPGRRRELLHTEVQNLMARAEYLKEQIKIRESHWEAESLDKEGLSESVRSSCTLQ
# [9] = molecular target: T2, Serine/threonine-protein kinase STK11 (Homo sapiens) (UniProt Q15831); assay: Competitive binding affinity to STK11 (unknown origin) at 10 uM in presence of ATP relative to control
# T2 sequence (whole entry): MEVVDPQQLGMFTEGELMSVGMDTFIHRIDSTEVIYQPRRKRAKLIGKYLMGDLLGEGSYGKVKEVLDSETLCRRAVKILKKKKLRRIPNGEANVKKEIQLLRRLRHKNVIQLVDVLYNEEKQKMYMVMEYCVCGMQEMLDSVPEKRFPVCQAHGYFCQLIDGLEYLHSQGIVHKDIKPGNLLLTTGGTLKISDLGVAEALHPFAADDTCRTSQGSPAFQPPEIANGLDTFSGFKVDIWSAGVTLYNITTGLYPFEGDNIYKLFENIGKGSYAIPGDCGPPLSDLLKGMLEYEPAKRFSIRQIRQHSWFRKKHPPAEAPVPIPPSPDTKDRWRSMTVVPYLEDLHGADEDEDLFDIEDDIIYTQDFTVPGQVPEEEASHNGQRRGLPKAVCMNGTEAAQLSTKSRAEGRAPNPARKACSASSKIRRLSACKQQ
# [10] = molecular target: Serine/threonine-protein kinase 10 (Homo sapiens) (UniProt O94804); assay: Competitive binding affinity to STK10 (unknown origin) at 10 uM in presence of ATP relative to control
# Chain of Serine/threonine-protein kinase 10 (Homo sapiens) (O94804 whole entry, looked up): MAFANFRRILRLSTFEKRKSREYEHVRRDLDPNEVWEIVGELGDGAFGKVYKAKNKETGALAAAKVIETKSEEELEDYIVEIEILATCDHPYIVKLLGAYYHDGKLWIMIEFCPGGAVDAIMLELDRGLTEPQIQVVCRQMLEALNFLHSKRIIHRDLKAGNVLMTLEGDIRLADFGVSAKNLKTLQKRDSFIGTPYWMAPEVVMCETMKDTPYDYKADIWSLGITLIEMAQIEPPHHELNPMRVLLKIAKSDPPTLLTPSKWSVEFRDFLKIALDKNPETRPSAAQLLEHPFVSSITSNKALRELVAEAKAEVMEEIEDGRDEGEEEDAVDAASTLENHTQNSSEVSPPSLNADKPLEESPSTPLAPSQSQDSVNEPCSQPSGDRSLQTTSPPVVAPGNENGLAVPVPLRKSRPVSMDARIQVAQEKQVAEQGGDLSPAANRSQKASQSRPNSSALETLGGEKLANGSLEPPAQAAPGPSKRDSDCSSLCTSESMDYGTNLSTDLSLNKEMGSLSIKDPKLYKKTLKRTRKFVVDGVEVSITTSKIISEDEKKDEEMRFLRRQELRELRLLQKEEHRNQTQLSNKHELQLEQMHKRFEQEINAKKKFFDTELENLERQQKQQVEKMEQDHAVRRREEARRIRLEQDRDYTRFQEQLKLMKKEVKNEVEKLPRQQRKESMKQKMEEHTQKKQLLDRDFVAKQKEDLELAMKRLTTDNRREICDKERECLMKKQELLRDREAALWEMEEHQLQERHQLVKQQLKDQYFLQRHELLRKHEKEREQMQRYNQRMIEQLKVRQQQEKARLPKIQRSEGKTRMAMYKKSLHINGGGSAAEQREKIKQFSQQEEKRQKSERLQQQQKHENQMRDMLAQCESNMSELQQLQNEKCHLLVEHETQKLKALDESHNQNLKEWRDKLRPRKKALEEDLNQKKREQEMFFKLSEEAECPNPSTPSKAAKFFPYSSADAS
# [11] = Oral bioavailability in Hanover-Wistar rat at 20 mg/kg; format: ADME, organism-based; conditions: in vivo
# [12] = Half life in Hanover-Wistar rat at 2 mg/kg, po; format: ADME, organism-based; set-up: dose 2 mg/kg, route oral; conditions: in vivo
# [13] = Intrinsic clearance in rat liver microsomes measured per mg of protein; format: ADME, Microsome; conditions: read-out: CLH
# [14] = Intrinsic permeability from basolateral to apical side in human Caco2 cells at 10 uM; format: ADME, cell-based; conditions: Caco-2, read-out: permeability
# [15] = Equilibrium aqueous solubility in phosphate buffer at pH 6.5 at 25 degC; format: physicochemical
# [16] = molecular target: Ribosomal protein S6 kinase alpha-1 (Homo sapiens, UniProt Q15418); assay: Binding affinity to RPS6KA1 (unknown origin)
# [17] = molecular target: Mitogen-activated protein kinase 11 (Homo sapiens, UniProt Q15759); assay: Binding affinity to p38-beta (unknown origin)
# [18] = molecular target: Serine/threonine-protein kinase Nek7 (Homo sapiens, UniProt Q8TDX7); assay: Binding affinity to NEK7 (unknown origin)
# [19] = molecular target: Mitogen-activated protein kinase 1 (Homo sapiens, UniProt P28482); assay: Binding affinity to ERK2 (unknown origin)
# [20] = molecular target: Mitogen-activated protein kinase 3 (Homo sapiens, UniProt P27361); assay: Binding affinity to ERK1 (unknown origin)
# [21] = molecular target: Cyclin-dependent kinase 11A (Homo sapiens, UniProt Q9UQ88); assay: Binding affinity to CDC2L2 (unknown origin)
# [22] = molecular target: Atypical kinase COQ8A, mitochondrial (Homo sapiens, UniProt Q8NI60); assay: Binding affinity to ADCK3 (unknown origin)
# Chain of MAP kinase-interacting serine/threonine-protein kinase 1 (Q9BUB5 whole entry, looked up): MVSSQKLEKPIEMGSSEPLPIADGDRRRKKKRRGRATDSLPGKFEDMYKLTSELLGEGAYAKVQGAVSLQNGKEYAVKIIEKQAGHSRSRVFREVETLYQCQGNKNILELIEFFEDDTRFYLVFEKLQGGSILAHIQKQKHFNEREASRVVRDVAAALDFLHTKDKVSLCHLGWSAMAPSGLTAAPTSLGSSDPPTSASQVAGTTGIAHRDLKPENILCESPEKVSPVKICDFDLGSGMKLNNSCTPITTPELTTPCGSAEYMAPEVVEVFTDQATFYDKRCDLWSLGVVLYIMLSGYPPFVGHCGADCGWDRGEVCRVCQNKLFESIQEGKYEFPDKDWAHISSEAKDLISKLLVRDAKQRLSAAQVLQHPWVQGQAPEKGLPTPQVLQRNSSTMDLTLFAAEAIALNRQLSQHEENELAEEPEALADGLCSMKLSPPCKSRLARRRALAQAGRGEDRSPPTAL
smiles,measurement,setting,value
O[C@H]1CC[C@H](Nc2nccc(-n3nnc4ccccc43)n2)CC1,inhibition,[1],97%
same,inhibition,[2],94%
same,inhibition,[3],78%
same,inhibition,[4],< 50%
same,inhibition,[5],< 50%
same,inhibition,[6],< 50%
N[C@H]1CC[C@H](Nc2nccc(-n3nnc4ccccc43)n2)CC1,inhibition,[7],< 50%
same,inhibition,[8],< 50%
same,inhibition,[9],98%
same,inhibition,[10],< 50%
O=C([C@H]1CC[C@H](Nc2nccc(-n3nnc4ccccc43)n2)CC1)N1CCOCC1,inhibition,[7],< 50%
same,inhibition,[8],< 50%
same,inhibition,[9],< 50%
same,inhibition,[10],< 50%
CS(=O)(=O)CCCOc1cccc2c1ccn2-c1ccnc(N[C@H]2CC[C@H](C(=O)N3CCC(O)CC3)CC2)n1,inhibition,[1],> 85%
same,inhibition,[3],> 85%
same,bioavailability,[11],13%
same,half-life,[12],4 h
same,microsomal CLint,[13],52 µL/min/mg
same,Papp B→A at 10 µM,[14],11.5 ×10⁻⁶ cm/s
same,solubility thermodynamic,[15],3.9 µg/mL
same,Kd,[16],2.1 µM
same,Kd,[17],3.2 µM
same,Kd,[18],6.9 µM
same,Kd,[19],1.5 µM
same,Kd,[20],1.8 µM
same,Kd,[21],2.4 µM
same,Kd,[22],0.49 µM
O[C@H]1CC[C@H](Nc2nccc(-n3ncc4ccccc43)n2)CC1,inhibition,[1],70%
same,inhibition,[2],74%
same,inhibition,[3],76%
same,inhibition,[4],< 50%
same,inhibition,[5],< 50%
same,inhibition,[6],< 50%
O[C@H]1CC[C@H](Nc2nccc(-c3n[nH]c4ccccc34)n2)CC1,inhibition,[2],94%
same,inhibition,[3],100%
same,inhibition,[4],< 50%
same,inhibition,[5],99%
O[C@H]1CC[C@H](Nc2nccc(-n3ccc4ccccc43)n2)CC1,inhibition,[1],< 50%
same,inhibition,[2],< 50%
same,inhibition,[3],81%
same,inhibition,[4],< 50%
same,inhibition,[5],< 50%
same,inhibition,[6],< 50%
